Common to all, as to assay type: cell membranes
The target of data set [1] is T1, CAAX prenyl protease 2 (Saccharomyces cerevisiae S288c) (UniProt Q03530).
T1 sequence (whole entry): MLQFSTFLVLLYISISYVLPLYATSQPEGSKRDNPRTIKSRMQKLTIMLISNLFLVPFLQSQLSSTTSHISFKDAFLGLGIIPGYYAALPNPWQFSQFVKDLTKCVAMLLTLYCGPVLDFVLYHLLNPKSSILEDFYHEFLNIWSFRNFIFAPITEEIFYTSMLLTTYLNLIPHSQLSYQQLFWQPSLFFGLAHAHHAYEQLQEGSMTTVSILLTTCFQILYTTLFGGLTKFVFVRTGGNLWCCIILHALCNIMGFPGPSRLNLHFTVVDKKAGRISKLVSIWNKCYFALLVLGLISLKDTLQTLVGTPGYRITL
The experiment in a line: Binding affinity to Rce1p in yeast membranes assessed as reduction in binding affinity at 0.75 uM after 30 mins by Western blotting in presence of 50 uM of (3S,6S,9S,12S,15S,18R,21S,24S,27S)-3,9,15-tris(4-aminobutyl)-24-sec-butyl-21-(4-(3,5-dinitrophenylamino)butyl)-12-((S)-1-hydroxyethyl)-6-(hydroxymethyl)-22-imino-27-(2-(methylthio)ethyl)-1,4,7,10,13,16,19,25-octaoxo-1-phenyl-18-(((2E,6E)-3,7,11-trimethyldodeca-2,6,10-trienylthio)methyl)-2,5,8,11,14,17,20,23,26-nonaazaoctacosan-28-oic acid. Details: scale not given: the % may be the effect or the level left. In short, it runs like this: (§1)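 Competition photolabelling: Rce1p-containing yeast membranes (0.25 μg/μL) with biotinylated benzophenone probe (0.75 μM) in 100 mM Hepes, 5 mM MgCl2, pH 7.5. Farnesylated competitor peptide added at 50 or 100 μM. UV photolysis 30 min at 4 °C, then streptavidin pull-down and anti-HA Western blot. Band intensities quantified by densitometry relative to the no-competitor reaction.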
(In western blotting, separated proteins are transferred to a membrane and probed.)

The target of data set [2] is T1, CAAX prenyl protease 2 (Saccharomyces cerevisiae S288c). As to the kind of experiment: Binding affinity to Rce1p in yeast membranes assessed as reduction in binding affinity at 0.75 uM after 30 mins by Western blotting in presence of 100 uM of (3S,6S,9S,12S,15S,18R,21S,24S,27S)-3,9,15-tris(4-aminobutyl)-24-sec-butyl-21-(4-(3,5-dinitrophenylamino)butyl)-12-((S)-1-hydroxyethyl)-6-(hydroxymethyl)-22-imino-27-(2-(methylthio)ethyl)-1,4,7,10,13,16,19,25-octaoxo-1-phenyl-18-(((2E,6E)-3,7,11-trimethyldodeca-2,6,10-trienylthio)methyl)-2,5,8,11,14,17,20,23,26-nonaazaoctacosan-28-oic acid. On the set-up: scale not given: the % may be the effect or the level left. Put shortly:
as §1

Substrate in data set [3]: CC[C@H](C)[C@H](NC(=O)[C@H](CCCCNc1cc([N+](=O)[O-])cc([N+](=O)[O-])c1)NC(=O)[C@H](CSC/C=C(\C)CC/C=C(\C)CCC=C(C)C)NC(=O)[C@H](CCCCN)NC(=O)[C@@H](NC(=O)[C@H](CCCCN)NC(=O)[C@H](CO)NC(=O)[C@H](CCCCN)NC(=O)c1ccccc1N)[C@@H](C)O)C(=O)N[C@@H](CCSC)C(=O)O
The experiment in a line: (§2) Activity of Rce1p in yeast membranes assessed as enzyme-mediated Ca1a2X proteolysis measured every 30 to 60 seconds for 1 hr by spectrofluorimetric assay. Conditions: Saccharomyces cerevisiae.

Substrate in data set [4]: CC[C@H](C)[C@H](NC(=O)[C@H](CCCCNc1cc([N+](=O)[O-])cc([N+](=O)[O-])c1)NC(=O)[C@H](CSC/C=C(\C)COCc1cccc(C(=O)c2ccccc2)c1)NC(=O)[C@H](CCCCN)NC(=O)[C@@H](NC(=O)[C@H](CCCCN)NC(=O)[C@H](CO)NC(=O)[C@H](CCCCN)NC(=O)c1ccccc1N)[C@@H](C)O)C(=O)N[C@@H](CCSC)C(=O)O
Described as §2. As to conditions: Saccharomyces cerevisiae.

Substrate in data set [5]: CC[C@H](C)[C@H](NC(=O)[C@H](CCCCNc1cc([N+](=O)[O-])cc([N+](=O)[O-])c1)NC(=O)[C@H](CSC/C=C(\C)COCc1cccc(C(=O)c2ccccc2)c1)NC(=O)[C@H](CCCCN)NC(=O)[C@@H](NC(=O)[C@H](CCCCN)NC(=O)[C@H](CO)NC(=O)[C@H](CCCCN)NC(=O)c1ccccc1N)[C@@H](C)O)C(=O)N[C@@H](CCSC)C(=O)O
The experiment in a line: Activity of Rce1p in yeast membranes assessed as enzyme-mediated Ca1a2X proteolysis per mg of protein measured every 30 to 60 seconds for 1 hr by spectrofluorimetric assay. Conditions: Saccharomyces cerevisiae.

Where “and” joins values, the source holds several entries; their conditions need not be identical. Equal entries are not always repeated. Where a SMILES comes first, the peptide text is derived from it. [ ]: non-standard residue; d: D form. The star is where a group is joined. X1 = O=[N+]([O-])c1cc([N+](=O)[O-])cc(*)c1; Farnesyl = CC(C)=CCC/C(C)=C/CC/C(C)=C/C*; 2Abz = Nc1ccccc1C(=O)O

On to `CC[C@H](C)[C@H](NC(=O)[C@H](CCCCNc1cc([N+](=O)[O-])cc([N+](=O)[O-])c1)NC(=O)[C@H](CSC/C=C(\C)CC/C=C(\C)CCC=C(C)C)NC(=O)[C@H](CCCCN)NC(=O)[C@@H](NC(=O)[C@H](CCCCN)NC(=O)[C@H](CO)NC(=O)[C@H](CCCCN)NC(=O)c1ccccc1N)[C@@H](C)O)C(=O)N[C@@H](CCSC)C(=O)O` (H-[2Abz]KSKTKC(Farnesyl)K(X1)IM-OH), for which the figures for the Activity in data set [1] and in data set [2] were 60% and 31%, respectively.

B1: CAAX prenyl protease 2 (Saccharomyces cerevisiae S288c), Q03530 (protein)
chain: T1 sequence (whole entry)
By Km is commonly meant the concentration of substrate that gives half-maximal velocity. As usually defined, the Vmax is the rate approached at saturating substrate. Consider B1, for which the Michaelis-Menten constant (Km) in data set [3] is 6.4 µM and 4 µM; in data set [4] it was 1.9 µM. Further, the Vmax in data set [5] was found to be 0.093 nmol/min/mg.
